{"source": "paper PMC2819655", "about": "(Bioorganic & medicinal chemistry, 2009)", "key": {"[1]": {"molecular_target": "T1, purified rabbit 20S proteasome (Oryctolagus cuniculus, UniProt G1T4Q9)", "T1 sequence (G1T4Q9 60-263)": "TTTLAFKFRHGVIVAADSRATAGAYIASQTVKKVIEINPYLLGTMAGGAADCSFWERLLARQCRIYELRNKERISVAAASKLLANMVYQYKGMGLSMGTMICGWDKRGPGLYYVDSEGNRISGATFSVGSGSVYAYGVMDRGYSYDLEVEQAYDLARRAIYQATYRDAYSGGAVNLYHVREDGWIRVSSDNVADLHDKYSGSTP", "test": "Inhibition of purified 20S proteasome chymotrypsin-like activity", "format": "biochemical", "conditions": "for proteasome inhibition: even at 50 μM, Fig. 2A", "method_in_brief": "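Purified rabbit 20S proteasome (35 ng) incubated with 20 μM Suc-LLVY-AMC in 20 mM Tris–HCl pH 7.5, with test compound at various concentrations or solvent, for 2 h at 37°C. Chymotrypsin-like activity was read as fluorogenic substrate hydrolysis at 355 nm excitation and 460 nm emission.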"}, "[2]": {"tested_on": "proteasome chymotrypsin-like activity", "conditions": "cited from earlier work"}, "[3]": {"molecular_target": "T2, 26S proteasome in MDA-MB-231 cell extract (Homo sapiens, UniProt P28074)", "T2 sequence (P28074 60-263)": "T1 sequence (G1T4Q9 60-263) with D197E", "test": "Proteasomal chymotrypsin-like activity in MDA-MB-231 cell extract", "format": "biochemical", "conditions": "for change of proteasome inhibitory activity with COMT inhibitor DNC: lysate pre-treated with 10 μM DNC for 20 minutes, Fig. 3B; for inhibition of proteasomal activity: MDA-MB-231 cell lysate with high COMT activity, 1-10 μM, 2 h, Fig. 3A", "method_in_brief": "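MDA-MB-231 cell extract (5.7 μg; lysate with high COMT activity) incubated with 20 μM Suc-LLVY-AMC in 20 mM Tris–HCl pH 7.5 with test compound at various concentrations or solvent, 2 h, 37°C. Chymotrypsin-like activity was measured by fluorescence at 355/460 nm. In the COMT-blocked arm, the extract was pre-treated 20 min with 10 μM 3,5-dinitrocatechol, then co-incubated with test compound for 2 h.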"}, "cancer cell lines": {"tested_on": "cancer cell lines", "conditions": "a number of cancer cell lines; cited from earlier work"}, "MDA-MB-231 cells": {"tested_on": "MDA-MB-231 cells", "test": "MTT assay, cell proliferation", "format": "cell-based, human", "conditions": "for inhibition of cell proliferation: MDA-MB-231, 25 to 50 μM, 24 h, MTT, Fig. 4; for cell growth inhibition compared to non-acetylated precursors 5 and 7: MDA-MB-231, Fig. 4", "method_in_brief": "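MDA-MB-231 cells were grown in RPMI 1640 with 10% FBS and penicillin/streptomycin at 37°C, 5% CO2. Triplicate wells were treated with test compound (25 or 50 μM) for 24 h. The medium was aspirated, then MTT (1 mg/ml) was added for 3 h at 37°C. The formazan was dissolved in DMSO and absorbance read at 540 nm.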"}, "[4]": {"tested_on": "proteasome in MDA-MB-231 cells", "test": "Accumulation of ubiquitinated proteins, Western blotting", "format": "cell-based, human", "conditions": "MDA-MB-231, 50 μM, 22 hours, compared with compound 6 and Pro-EGCG (4), Fig. 6", "method_in_brief": "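MDA-MB-231 cells (ATCC; RPMI 1640 with 10% FBS, penicillin/streptomycin; 37°C, 5% CO2) exposed to 50 μM test compound for 22 h. Extracted proteins were analysed by Western blot with antibodies against ubiquitinated proteins, with actin as loading reference.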"}}, "note": "Numbering of substitutions follows the chain as printed.", "data": [{"smiles": "O=C(O[C@@H]1Cc2c(O)cc(O)cc2O[C@@H]1c1cc(O)c(O)c(O)c1)c1cc(O)c(O)c(O)c1", "note": "[EGCG, (-)-Epigallocatechin-3-gallate, reference compound]", "values": [{"measurement": "inhibition of proteasomal chymotryptic activity", "setting": "[1]; Fig. 2", "result": "potently inhibited"}, {"measurement": "IC50", "setting": "[2]; read-out: IC50, chymotrypsin-like activity of the proteasome in vitro, in vitro", "result": "0.086 to 0.194", "unit": "µM"}, {"measurement": "change of proteasome inhibitory activity with COMT inhibitor DNC", "setting": "[3]", "result": "improved"}]}, {"smiles": "CC(=O)Oc1cc(OC(C)=O)c2c(c1)O[C@H](c1cc(OC(C)=O)c(OC(C)=O)c(OC(C)=O)c1)[C@H](OC(=O)c1cc(OC(C)=O)c(OC(C)=O)c(OC(C)=O)c1)C2", "note": "[compound 4, peracetate of (-)-EGCG]", "values": [{"measurement": "growth inhibitory activity relative to EGCG", "setting": "cancer cell lines", "result": "enhanced growth inhibitory activity"}, {"measurement": "inhibition of cell proliferation", "setting": "MDA-MB-231 cells", "result": "0 to 32", "unit": "%"}, {"measurement": "activity as a proteasome inhibitor", "setting": "[2]", "result": "not active"}]}, {"smiles": "O=C(O[C@H]1Cc2ccccc2C[C@H]1OC(=O)c1cc(O)c(O)c(O)c1)c1cc(O)c(O)c(O)c1", "note": "[compound 5]", "values": [{"measurement": "inhibition of proteasomal activity", "setting": "[3]", "result": "10-16%"}, {"measurement": "change of proteasome inhibitory activity with COMT inhibitor DNC", "setting": "[3]", "result": "improved"}]}, {"smiles": "CC(=O)Oc1cc(C(=O)O[C@H]2Cc3ccccc3C[C@H]2OC(=O)c2cc(OC(C)=O)c(OC(C)=O)c(OC(C)=O)c2)cc(OC(C)=O)c1OC(C)=O", "note": "[compound 6]", "values": [{"measurement": "inhibition of cell proliferation", "setting": "MDA-MB-231 cells", "result": "about 50%"}, {"measurement": "cell growth inhibition compared to non-acetylated precursors 5 and 7", "setting": "MDA-MB-231 cells", "result": "more potent"}]}, {"smiles": "O=C(O[C@H]1Cc2ccccc2C[C@H]1OC(=O)c1cc(O)cc(O)c1)c1cc(O)cc(O)c1", "note": "[compound 7]", "values": [{"measurement": "inhibition of proteasomal activity", "setting": "[3]", "result": "18-51%"}, {"measurement": "change of proteasome inhibitory activity with COMT inhibitor DNC", "setting": "[3]", "result": "only slightly increased"}]}, {"smiles": "CC(=O)Oc1cc(OC(C)=O)cc(C(=O)O[C@H]2Cc3ccccc3C[C@H]2OC(=O)c2cc(OC(C)=O)cc(OC(C)=O)c2)c1", "note": "[compound 8]", "values": [{"measurement": "accumulation of ubiquitinated proteins", "setting": "[4]", "result": "higher levels of ubiquitinated proteins"}, {"measurement": "inhibition of cell proliferation", "setting": "MDA-MB-231 cells", "result": "70-79%"}, {"measurement": "cell growth inhibition compared to non-acetylated precursors 5 and 7", "setting": "MDA-MB-231 cells", "result": "more potent"}]}, {"smiles": "O=C(O[C@H]1Cc2ccccc2C[C@H]1O)c1cc(O)c(O)c(O)c1", "note": "[compound 16]", "values": [{"measurement": "proteasome inhibition", "setting": "[1]", "result": "not active"}]}, {"smiles": "O=C(O[C@H]1Cc2ccccc2C[C@H]1O)c1cc(O)cc(O)c1", "note": "[compound 21]", "values": [{"measurement": "proteasome inhibition", "setting": "[1]", "result": "not active"}]}]}
